Assay results taken from publication PMC6543826 (Bioorganic chemistry, 2018).
Values joined by “and” are separate entries in the source; they are usually repeats but may differ in a detail not shown here. Equal entries are not always repeated.

Experiments:
[1] = tested on: CCRF-CEM; test: cells; format: cell-based; conditions: 10^−5 M, 48 h
[2] = tested on: K-562; test: cells; format: cell-based; conditions: K-562, 10^−5 M, 48 h
[3] = tested on: MOLT-4; test: cells; format: cell-based; conditions: MOLT-4, 10^−5 M, 48 h
[4] = tested on: RPMI-8226; test: cells; format: cell-based; conditions: RPMI-8226, 10^−5 M, 48 h
[5] = tested on: A549/ATCC; test: cells; format: cell-based; conditions: A549/ATCC, 10^−5 M, 48 h
[6] = tested on: EKVX; test: NCI-60 SRB screen, Non-small cell lung cancer; format: cell-based, human; conditions: 10^−5 M, 48 h
[7] = tested on: HOP-62; test: cells; format: cell-based; conditions: HOP-62, 10^−5 M, 48 h
[8] = tested on: HOP-92; test: cells; format: cell-based; conditions: HOP-92, 10^−5 M, 48 h
[9] = tested on: NCI-H226; test: cells; format: cell-based; conditions: NCI-H226, 10^−5 M, 48 h
[10] = tested on: NCI-H23; test: cells; format: cell-based; conditions: NCI-H23, 10^−5 M, 48 h
[11] = tested on: NCI-H322M; test: cells; format: cell-based; conditions: 10^−5 M, 48 h
[12] = tested on: NCI-H460; test: cells; format: cell-based; conditions: NCI-H460, 10^−5 M, 48 h
[13] = tested on: NCI-H522; test: cells; format: cell-based; conditions: NCI-H522, 10^−5 M, 48 h
[14] = tested on: HCC-2998; test: cells; format: cell-based; conditions: HCC-2998, 10^−5 M, 48 h
[15] = tested on: HCT-116; test: cells; format: cell-based; conditions: HCT-116, 10^−5 M, 48 h
[16] = tested on: HCT-15; test: cells; format: cell-based; conditions: HCT-15, 10^−5 M, 48 h
[17] = tested on: HT29; test: cells; format: cell-based; conditions: HT29, 10^−5 M, 48 h
[18] = tested on: KM 12; test: cells; format: cell-based; conditions: KM 12, 10^−5 M, 48 h
[19] = tested on: SW-620; test: cells; format: cell-based; conditions: SW-620, 10^−5 M, 48 h
[20] = tested on: SF-268; test: cells; format: cell-based; conditions: SF-268, 10^−5 M, 48 h
[21] = tested on: SF-539; test: cells; format: cell-based; conditions: SF-539, 10^−5 M, 48 h
[22] = tested on: SNB-19; test: cells; format: cell-based; conditions: SNB-19, 10^−5 M, 48 h
[23] = tested on: SNB-75; test: cells; format: cell-based; conditions: SNB-75, 10^−5 M, 48 h
[24] = tested on: U251; test: cells; format: cell-based; conditions: U251, 10^−5 M, 48 h
[25] = tested on: LOX IMVI; test: cells; format: cell-based; conditions: 10^−5 M, 48 h
[26] = tested on: MALME-3M; test: cells; format: cell-based; conditions: MALME-3M, 10^−5 M, 48 h
[27] = tested on: M14; test: cells; format: cell-based; conditions: M14, 10^−5 M, 48 h
[28] = tested on: MDA-MB-435; test: cells; format: cell-based; conditions: MDA-MB-435, 10^−5 M, 48 h
[29] = tested on: SK-MEL-2; test: cells; format: cell-based; conditions: SK-MEL-2, 10^−5 M, 48 h
[30] = tested on: SK-MEL-28; test: cells; format: cell-based; conditions: SK-MEL-28, 10^−5 M, 48 h
[31] = tested on: SK-MEL-5; test: cells; format: cell-based; conditions: SK-MEL-5, 10^−5 M, 48 h
[32] = tested on: UACC-62; test: cells; format: cell-based; conditions: UACC-62, 10^−5 M, 48 h
[33] = tested on: IGROV1; test: cells; format: cell-based; conditions: IGROV1, 10^−5 M, 48 h
[34] = tested on: OVCAR-3; test: cells; format: cell-based; conditions: OVCAR-3, 10^−5 M, 48 h
[35] = tested on: OVCAR-4; test: cells; format: cell-based; conditions: OVCAR-4, 10^−5 M, 48 h
[36] = tested on: OVCAR-5; test: cells; format: cell-based; conditions: OVCAR-5, 10^−5 M, 48 h
[37] = tested on: OVCAR-8; test: cells; format: cell-based; conditions: OVCAR-8, 10^−5 M, 48 h
[38] = tested on: SK-OV-3; test: cells; format: cell-based; conditions: SK-OV-3, 10^−5 M, 48 h
[39] = tested on: A498; test: NCI-60 SRB screen, Renal cancer; format: cell-based, human; conditions: A498, 10^−5 M, 48 h
[40] = tested on: ACHN; test: cells; format: cell-based; conditions: 10^−5 M, 48 h
[41] = tested on: RXF 393; test: cells; format: cell-based; conditions: RXF 393, 10^−5 M, 48 h
[42] = tested on: SN12C; test: cells; format: cell-based; conditions: 10^−5 M, 48 h
[43] = tested on: UO-31; test: cells; format: cell-based; conditions: UO-31, 10^−5 M, 48 h
[44] = tested on: PC-3; test: cells; format: cell-based; conditions: PC-3, 10^−5 M, 48 h
[45] = tested on: DU-145; test: cells; format: cell-based; conditions: DU-145, 10^−5 M, 48 h
[46] = tested on: MCF7; test: cells; format: cell-based; conditions: MCF7, 10^−5 M, 48 h
[47] = tested on: BT-549; test: cells; format: cell-based; conditions: BT-549, 10^−5 M, 48 h
[48] = tested on: T-47D; test: cells; format: cell-based; conditions: T-47D, 10^−5 M, 48 h
[49] = tested on: MDA-MB-468; test: cells; format: cell-based; conditions: MDA-MB-468, 10^−5 M, 48 h
[50] = target: ERK2 (Rattus norvegicus, UniProt P63086); test: in vitro radioactive kinase assay, Ets-1 phosphorylation by ERK2; format: biochemical; conditions: ERK2 IC50 at 100 μM ATP /10mM Ets-1, Table 4; 100 μM ATP /10mM Ets-1
Chain of ERK2 (P63086 whole entry): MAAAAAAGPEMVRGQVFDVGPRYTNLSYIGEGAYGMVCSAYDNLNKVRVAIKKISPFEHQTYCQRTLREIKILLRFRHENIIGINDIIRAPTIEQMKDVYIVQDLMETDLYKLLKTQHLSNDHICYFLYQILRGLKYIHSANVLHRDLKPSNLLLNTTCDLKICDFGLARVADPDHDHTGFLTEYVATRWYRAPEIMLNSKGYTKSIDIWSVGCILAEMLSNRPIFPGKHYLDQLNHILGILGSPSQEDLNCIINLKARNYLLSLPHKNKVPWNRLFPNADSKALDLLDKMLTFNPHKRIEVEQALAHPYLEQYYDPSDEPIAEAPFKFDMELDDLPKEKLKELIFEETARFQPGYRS
Summary of the method: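 Activated rat ERK2 (2 nM) was tested with His-Ets-1 (1–138) at 28–30 °C in HEPES pH 7.5 buffer with 11 mM MgCl2, BSA and 5% DMSO. Reactions were started with [γ-32P]ATP (10 or 100 μM).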

[51] = tested on: NCI-60 panel of tumor cell lines

Cn1c(=O)c2c3c(oc2c2ccccc21)C(=O)c1ccccc1C3=O [3e, 5-Methylnaphtho[2′,3′:4,5]furo[3,2-c]quinoline-6,7,12(5H)-trione]
Growth percent (G%) [1]: 19.07% | Growth percent (G%) [2]: 68.79% | Growth percent (G%) [3]: 2.39% | Growth percent (G%) [4]: 51.06% | Growth percent (G%) [5]: 81.67% | Growth percent (G%) [6]: 70.67% | Growth percent (G%) [7]: 81.77% | Growth percent (G%) [8]: 100.92% | Growth percent (G%) [9]: 73.22% | Growth percent (G%) [10]: 78.33% | Growth percent (G%) [11]: 96.16% | Growth percent (G%) [12]: 78.50% | Growth percent (G%) [13]: 50.55% | Growth percent (G%) [14]: 101.82% | Growth percent (G%) [15]: 71.69% | Growth percent (G%) [16]: 85.01% | Growth percent (G%) [17]: 73.69% | Growth percent (G%) [18]: 91.54% | Growth percent (G%) [19]: 86.24% | Growth percent (G%) [20]: 95.35% | Growth percent (G%) [21]: 97.17% | Growth percent (G%) [22]: 93.29% | Growth percent (G%) [23]: 64.39% | Growth percent (G%) [24]: 90.22% | Growth percent (G%) [25]: 76.59% | Growth percent (G%) [26]: 113.45% | Growth percent (G%) [27]: 85.59% | Growth percent (G%) [28]: 103.73% | Growth percent (G%) [29]: 92.64% | Growth percent (G%) [30]: 111.89% | Growth percent (G%) [31]: 76.95% | Growth percent (G%) [32]: 77.03% | Growth percent (G%) [33]: 68.65% | Growth percent (G%) [34]: 21.58% | Growth percent (G%) [35]: 4.38% | Growth percent (G%) [36]: 119.92% | Growth percent (G%) [37]: 85.32% | Growth percent (G%) [38]: 93.55% | Growth percent (G%) [39]: 93.29% | Growth percent (G%) [40]: 75.49% | Growth percent (G%) [41]: 100.91% | Growth percent (G%) [42]: 81.84% | Growth percent (G%) [43]: 54.76% | Growth percent (G%) [44]: 64.38% | Growth percent (G%) [45]: 90.97% | Growth percent (G%) [46]: 68.38% | Growth percent (G%) [47]: 77.38% | Growth percent (G%) [48]: 9.70% | Growth percent (G%) [49]: −9.91% | IC50 [50]: 21 ± 5.6 µM | NCI Cytotoxicity Screening Average G% ([51]; Table 4, 10 μM one-dose screen): 74% | Average G% ([51]; average over tested NCI-60 cell lines, 10^−5 M (10 μM), 48 h): 74% and 74.32%
